{"data": "Assay results from different studies", "target": "Tyrosine-protein kinase Blk (BLK, Homo sapiens, UniProt P51451)", "note": "Lines come from different studies, so protocols differ."}
{"Structure (SMILES)": "Nc1c(C(=O)NCc2ccc(C(=O)NCCCC3CCCCC3)cc2)cnn1-c1ccccc1", "effect on": "cell-free assay", "technique": "competition with immobilised ligand", "tested at": "0.1 µM", "endpoint": "remaining binding", "result": "81%"}
{"Structure (SMILES)": "O=C1Nc2ccc(Cl)cc2C1=Cc1cc(Cl)c(O)c(Cl)c1", "effect on": "cell-free assay", "tested at": "0.5 µM", "endpoint": "remaining signal", "result": "102%"}
{"Structure (SMILES)": "Cc1cc(NC(=O)c2cccc3cc(-c4cccc5[nH]nc(N)c45)ccc23)ccc1F", "effect on": "enzyme activity", "mode": "inhibitor", "tested at": "0.1 µM", "endpoint": "activity vs control", "result": "114%"}
{"Structure (SMILES)": "CN1CC(Oc2cnc(C#N)cc2-c2ccn3nc(NC(=O)C4CC4)cc3c2)C1", "effect on": "enzyme activity", "mode": "inhibitor", "tested at": "1 µM", "endpoint": "inhibition", "result": "28%"}
{"Structure (SMILES)": "O=C(O)[C@H]1[C@H](Cn2nnc3ccccc3c2=O)CC[C@@H]1C(=O)c1ccc(OCCC2CCOCC2)cc1", "effect on": "cell-free assay", "technique": "competition with immobilised ligand", "tested at": "1 µM", "endpoint": "remaining binding", "result": "100%"}
{"Structure (SMILES)": "O=C1NC(=O)c2cc(Nc3ccc(F)cc3)c(Nc3ccc(F)cc3)cc21", "effect on": "cell-free assay", "tested at": "0.5 µM", "endpoint": "remaining signal", "result": "94.3%"}
{"Structure (SMILES)": "O=C(Nc1cnn(-c2csc(C(=O)NC3COC3)c2)c1)Nc1ccccc1Cl", "effect on": "enzyme activity", "mode": "inhibitor", "tested at": "5 µM", "endpoint": "remaining activity", "result": "79.2%"}
{"Structure (SMILES)": "Cc1nccc(COC(=O)N2C[C@@H]3[C@@H](CNC(=O)c4ccc5[nH]nnc5c4)[C@@H]3C2)n1", "effect on": "cell-free assay", "technique": "competition with immobilised ligand", "tested at": "1 µM", "endpoint": "remaining binding", "result": "93%"}
{"Structure (SMILES)": "COc1cc2ncnc(Nc3ccc(Oc4ccccc4)c(C)c3C)c2cc1OC", "effect on": "enzyme activity", "mode": "inhibitor", "tested at": "1 µM", "endpoint": "inhibition", "result": "71%"}
{"Structure (SMILES)": "Cc1ccc(C(=O)NCc2ccsc2)cc1C#Cc1cn(C(C)C)c2ncnc(N)c12", "effect on": "enzyme activity", "mode": "inhibitor", "tested at": "1 µM", "endpoint": "activity vs control", "result": "4%"}
{"Structure (SMILES)": "CC(C)(C)c1nc2c(s1)c1nc(N)ncc1c1ccc(NS(=O)(=O)c3c(F)cccc3F)c(F)c12", "effect on": "enzyme activity", "mode": "inhibitor", "technique": "radiometric", "tested at": "1 µM", "endpoint": "remaining activity", "result": "52%"}
{"Structure (SMILES)": "C=CC(=O)Nc1cc(Nc2nccc(Nc3cc(Cl)c(F)cc3C(C)(C)O)n2)c(OC)cc1N1CC[C@@H](N(C)C)C1", "effect on": "enzyme activity", "mode": "inhibitor", "tested at": "1 µM", "endpoint": "inhibition", "result": "90%"}
{"Structure (SMILES)": "CNC(=O)c1cc2c(Oc3ccc(NC(=O)C4(C(=O)Nc5ccc(F)cc5)CC4)cc3)ccnc2cc1OC", "effect on": "enzyme activity", "mode": "inhibitor", "technique": "radiometric", "tested at": "1 µM", "endpoint": "inhibition", "result": "94%"}
{"Structure (SMILES)": "CCN(CC)c1ccc(C2=NNC(=O)CC2C)cc1[N+](=O)[O-] (stereo not drawn)", "effect on": "enzyme activity", "mode": "inhibitor", "tested at": "10 µM", "endpoint": "remaining activity", "result": "110%"}
{"Structure (SMILES)": "COc1ccc2cc(OCC3(C(=O)O)CN(C(=O)c4ccc(F)cc4)C3)ccc2c1", "effect on": "cell-free assay", "technique": "competition with immobilised ligand", "tested at": "1 µM", "endpoint": "remaining binding", "result": "93%"}
{"Structure (SMILES)": "Nc1ncnc2occ(-c3ccc(NC(=O)Nc4cc(C(F)(F)F)ccc4F)cc3)c12", "effect on": "cell-free assay", "tested at": "20 µM", "endpoint": "remaining signal", "result": "0.45%"}
{"Structure (SMILES)": "Nc1nc(Nc2ccc(S(N)(=O)=O)cc2)nn1C(=O)c1c(F)cccc1F", "effect on": "cell-free assay", "tested at": "0.5 µM", "endpoint": "remaining signal", "result": "90.1%"}
{"Structure (SMILES)": "CC(C)CC(=O)N1CCc2nc(-c3ccc(Br)cc3)nc(N(C)Cc3ccccc3)c2C1", "effect on": "cell-free assay", "technique": "competition with immobilised ligand", "tested at": "0.1 µM", "endpoint": "remaining binding", "result": "84%"}
